Laboratory results reported in ChEMBL document CHEMBL1275479, “Pharmacokinetics of miltefosine in Old World cutaneous leishmaniasis patients” (Antimicrob Agents Chemother, 2008).

Tests used:
Homo sapiens [1] = experiment: Hepatotoxicity in patient with cutaneous leishmaniasis assessed as mild elevation of alanine aminotransferase at […], po three times a day for 28 days; type: toxicity, organism-based; set-up: route oral; conditions: in vivo, 672 h
Homo sapiens [2] = experiment: Plasma concentration in patient with cutaneous leishmaniasis at […], po three times a day measured after 22 to 28 days by LC-MS/MS assay; type: ADME, organism-based; set-up: route oral; conditions: in vivo
Method in brief: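 31 cutaneous leishmaniasis patients given miltefosine 150 mg/day for 28 days. Venous EDTA blood was spun at about 23,100 × g, 4°C, 15 min, and plasma stored at ≤−20°C. Analysis was solid-phase extraction of 250 μl plasma, then isocratic C18 LC-MS/MS; range 4–2,000 ng/ml, higher samples diluted in blank plasma. Sampling windows: days 178–202, days 22–28.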

Homo sapiens [3] = organism: Homo sapiens; experiment: Plasma concentration in patient with cutaneous leishmaniasis measured after 178 to 202 days by LC-MS/MS assay; conditions: in vivo
Homo sapiens [4] = experiment: Renal toxicity in patient with cutaneous leishmaniasis assessed as mild elevation of creatinine at […], po three times a day for 28 days; type: organism-based; set-up: route oral; conditions: in vivo, 672 h
[5] = Terminal half life in patient with leishmaniasis at […], po three times a day for 28 days by LC-MS/MS assay; type: ADME, organism-based; set-up: route oral; conditions: human, in vivo
Method in brief: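 Population pharmacokinetic fit in NONMEM of 382 plasma concentrations (LC-MS/MS, LLOQ 4 ng/ml) from 31 patients on 150 mg/day for 28 days, sampled up to day 202. Nested models were compared by objective function with the log likelihood ratio test and checked with observed-versus-predicted and conditional weighted residual plots; a two-compartment model was used for the terminal half-life.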

Homo sapiens [6] = experiment: Toxicity in patient with cutaneous leishmaniasis assessed as mild to moderate fatigue at […], po three times a day for 28 days; type: organism-based; set-up: route oral; conditions: in vivo, 672 h
[7] = Cmax in serum of patient with cutaneous leishmaniasis at 2.5 mg/kg, po once a day for 23 days by LC-MS/MS assay; type: ADME, organism-based; set-up: dose 2.5 mg/kg, route oral; conditions: human
Homo sapiens [8] = experiment: Toxicity in patient with cutaneous leishmaniasis assessed as mild to moderate gastrointestinal side-effect at […], po three times a day for 28 days; type: organism-based; set-up: route oral; conditions: in vivo, 672 h
[9] = Terminal half life in patient with cutaneous leishmaniasis at 2.5 mg/kg, po once a day measured after 6 to 8 days by LC-MS/MS assay; type: ADME, organism-based; set-up: dose 2.5 mg/kg, route oral; conditions: human, in vivo
Homo sapiens [10] = experiment: Hepatotoxicity in patient with cutaneous leishmaniasis assessed as mild elevation of aspartate aminotransferase at […], po three times a day for 28 days; type: toxicity, organism-based; set-up: route oral; conditions: in vivo, 672 h

## CCCCCCCCCCCCCCCCOP(=O)([O-])OCC[N+](C)(C)C [MILTEFOSINE]
Homo sapiens [1]
  Activity: Toxic
Homo sapiens [2]
  Activity: 30800 ng/mL
Homo sapiens [3]
  Activity: 17.5 ng/mL
Homo sapiens [4]
  Activity: Toxic
[5]
  half-life: 30.9 days
Homo sapiens [6]
  Activity: Toxic
[7]
  Cmax: 70 µg/mL
Homo sapiens [8]
  Activity: Toxic
[9]
  half-life: 6.25 days
Homo sapiens [10]
  Activity: Toxic
